Data as given in ChEMBL document CHEMBL5370673 (ACS Med Chem Lett, 2023).
Calls of active or inactive are those of the source. The calls are words filed in the database; no cut-off is given here.

Assays:
[1] = Activation of Mesocestoides corti in TRPM binding site of PZQ expressed in HEK293 cells assessed as effect in cytosolic Ca2+ level measured for 250 sec by […] NW staining based FLIPR assay; format: cell-based
Procedure, shortened: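 HEK293 cells transiently transfected with the individual TRPMPZQ ortholog (S. mansoni, E. granulosus or M. corti). Cytosolic Ca2+ change read by fluorescence reporter (FLIPR) across increasing analog concentrations. Untransfected HEK293 cells serve as control.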

[2] = system: Rodentolepis nana; assay: Anti-cestodal activity against Hymenolepis nana infected in CF1/W74 mouse assessed as reduction in parasitic flatworms at 500 mg/kg relative to control; format: functional; set-up: scale not given: the % may be the effect or the level left
[3] = Activation of Echinococcus granulosus in TRPM binding site of PZQ expressed in HEK293 cells assessed as effect in cytosolic Ca2+ level measured for 250 sec by […] NW staining based FLIPR assay; format: cell-based
[4] = Activation of Schistosoma mansoni in TRPM binding site of PZQ expressed in HEK293 cells assessed as effect in cytosolic Ca2+ level measured for 250 sec by […] NW staining based FLIPR assay; format: cell-based
[5] = system: Schistosoma mansoni; assay: Antischistosomal activity against Schistosoma mansoni assessed as maximal effect at <= 320 uM; format: functional, organism-based
[6] = system: Echinococcus multilocularis; assay: Anthelmintic activity against Echinococcus multilocularis MB17 protoscoleces assessed as reduction in motility at 0.001 to 100 uM measured after 0.5 hrs by live cell imaging analysis; format: functional, organism-based; conditions: dose 0.001-100 µM
Procedure, shortened: (§1)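 E. multilocularis protoscoleces incubated ex vivo across a concentration range. Motility scored at 0.5, 12 and 24 h and expressed as % of DMSO vehicle control (mean ± SEM). IC50 taken from concentration–response curves at each time point.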

[7] = system: Schistosoma mansoni; assay: Antischistosomal activity against Schistosoma mansoni infected in CF1/W74 mouse assessed as reduction in parasitic flatworms viability at 500 mg/kg administered for 5 days relative to control; format: functional
[8] = system: Echinococcus multilocularis; assay: Induction of morphological changes in Echinococcus multilocularis MB17 protoscoleces assessed as increase in contraction at 100 uM by cestode motility assay; format: functional, organism-based
[9] = system: Rodentolepis nana; assay: Anti-cestodal activity against Hymenolepis nana infected in CF1/W74 mouse assessed as reduction in parasitic flatworms at 25 mg/kg relative to control; format: functional; set-up: scale not given: the % may be the effect or the level left
[10] = system: Echinococcus multilocularis; assay: Anthelmintic activity against Echinococcus multilocularis MB17 protoscoleces assessed as increase in contraction at 30 uM by live cell imaging analysis; format: functional, organism-based
[11] = system: Schistosoma mansoni; assay: Antischistosomal activity against Schistosoma mansoni assessed as maximal effect at <= 3.2 uM; format: functional, organism-based
[12] = system: Schistosoma mansoni; assay: Antischistosomal activity against Schistosoma mansoni infected in CF1/W74 mouse assessed as reduction in parasitic flatworms viability at 50 mg/kg administered for 5 days relative to control; format: functional; conditions: time 5 day
[13] = system: Echinococcus multilocularis; assay: Anthelmintic activity against Echinococcus multilocularis MB17 protoscoleces assessed as reduction in motility measured after 24 hrs by live cell imaging analysis; format: functional, organism-based; procedure, shortened: as §1
[14] = system: Echinococcus multilocularis; assay: Anthelmintic activity against Echinococcus multilocularis MB17 protoscoleces assessed as increase in contraction at 1 uM by live cell imaging analysis; format: functional, organism-based
[15] = Selectivity ratio of EC50 for activation of Schistosoma mansoni in TRPM binding site of PZQ expressed in HEK293 cells to EC50 for activation of Mesocestoides corti in TRPM binding site of PZQ expressed in HEK293 cells; format: cell-based
[16] = Selectivity ratio of EC50 for activation of Schistosoma mansoni in TRPM binding site of PZQ expressed in HEK293 cells to EC50 for activation of Echinococcus granulosus in TRPM binding site of PZQ expressed in HEK293 cells; format: cell-based
[17] = Mesocestoides corti, HEK293, read-out: EC50
[18] = Echinococcus granulosus, HEK293, read-out: EC50

## O=C(c1cccnc1)N1CC(=O)N2CCc3ccccc3[C@H]2C1
[1]; [17]
  EC50: 16000 nM
[2]
  Activity: 100%
[3]; [18]
  EC50: 22000 nM
[4]; hek293
  EC50: Not Active
[5]
  Activity: inactive
[6]
  Activity: Active
[7]; time 5.0 day
  Activity: inactive
[8]
  Activity: Active

## CN(C)c1ccc(C(=O)N2CC(=O)N3CCc4ccccc4C3C2)cc1 (centres undefined)
[1]; hek293
  EC50: Not Active
[9]
  Activity: 100%
[3]; hek293
  EC50: Not Active
[4]; hek293
  EC50: Not Active
[5]
  Activity: inactive
[7]; time 5 day
  Activity: 100%

## O=C(c1cccnc1)N1CC(=O)N2CCc3ccccc3[C@@H]2C1
[1]; [17]
  EC50: 980 nM
[10]
  Activity: Active
[9]
  Activity: 100%
[3]; [18]
  EC50: 1400 nM
[4]; Schistosoma mansoni, HEK293, read-out: EC50
  EC50: > 100000 nM
[5]
  Activity: inactive
[6]
  Activity: Active
[7]; time 5 day
  Activity: 100%

## O=C(c1cccnc1)N1CC(=O)N2CCc3ccccc3C2C1 (racemic)
[1]; [17]
  EC50: 5300 nM
[9]
  Activity: 100%
[3]; [18]
  EC50: 2300 nM
[4]; hek293
  EC50: Not Active
[5]
  Activity: Active
[7]; time 5 day
  Activity: <90%

## O=C(C1CCCCC1)N1CC(=O)N2CCc3ccccc3[C@@H]2C1 [PRAZIQUANTEL, (R)-]
[1]; [17]
  EC50: 80 nM
[9]
  Activity: 100%
[11]
  Activity: Active
[12]
  Activity: 100%

## O=C(C1CCCCC1)N1CC(=O)N2CCc3ccccc3C2C1 (racemic) [PRAZIQUANTEL]
[13]
  Activity: Active
[1]; [17]
  EC50: 120 nM
[9]
  Activity: 100%
[11]
  Activity: Active
[6]
  Activity: Active
[14]
  Activity: Active
[12]
  Activity: 100%

## Nc1ccc(C(=O)N2CC(=O)N3CCc4ccccc4C3C2)cc1 (centres undefined)
[1]; [17]
  EC50: 800 nM
[15]
  Ratio EC50: 8
[9]
  Activity: 100%
[3]; [18]
  EC50: 960 nM
[5]
  Activity: Active
[7]; time 5 day
  Activity: 100%
[16]
  Ratio EC50: 8

## N[C@H]1CC[C@@H](C(=O)N2CC(=O)N3CCc4ccccc4C3C2)CC1 (some centres undefined)
[1]; [17]
  EC50: > 100000 nM
[2]
  Activity: <90%
[3]; [18]
  EC50: > 100000 nM
[4]; hek293
  EC50: Not Active
[5]
  Activity: inactive
[7]; time 5.0 day
  Activity: inactive

## O=C(C1CC1)N1CC(=O)N2CCc3ccccc3C2C1 (centres undefined)
[1]; [17]
  EC50: 65000 nM
[2]
  Activity: 100%
[3]; [18]
  EC50: 53000 nM
[4]; hek293
  EC50: Not Active
[5]
  Activity: inactive
[7]; time 5 day
  Activity: <90%

## O=C(c1ccc([N+](=O)[O-])cc1)N1CC(=O)N2CCc3ccccc3C2C1 (centres undefined)
[1]; hek293
  EC50: Not Active
[2]
  Activity: 100%
[3]; hek293
  EC50: Not Active
[4]; hek293
  EC50: Not Active
[5]
  Activity: inactive
[7]; time 5 day
  Activity: <90%

## O=C(C1CCCCC1)N1CC(=O)N2CCc3ccccc3[C@H]2C1
[1]; [17]
  EC50: 1230 nM
[2]
  Activity: 100%
[5]
  Activity: Active
[7]; time 5 day
  Activity: >90%

## CNc1ccc(C(=O)N2CC(=O)N3CCc4ccccc4C3C2)cc1 (centres undefined)
[1]; [17]
  EC50: > 100000 nM
[9]
  Activity: 100%
[3]; [18]
  EC50: > 100000 nM
[4]; hek293
  EC50: Not Active
[5]
  Activity: inactive
[7]; time 5 day
  Activity: 100%
